Results on 17 molecules are retold here after ChEMBL document CHEMBL4602607, “Hit-to-Lead Optimization of Benzoxazepinoindazoles As Human African Trypanosomiasis Therapeutics” (J Med Chem, 2020).

Series [1] can be described thus: Distribution coefficient, logD of compound. Type of series: physicochemical. To be noted: octanol/water.
Series [2] is described as follows: Intrinsic clearance in rat hepatocytes assessed per 10^6 cells by LC-MS/MS analysis. The class given is ADME, cell-based, Hepatocyte. Put shortly: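 Rat hepatocyte incubation, samples analysed by LC/MS/MS; intrinsic clearance reported in µL/min/1 million cells.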
A short description of series [3]: Ratio of drug concentration in brain to blood in NMRI mouse at 10 mg/kg, ip measured at 4 hrs by LC-MS/MS analysis. Type of series: ADME, organism-based. The following applies: brain and blood, read-out: BBR.
Series [4] can be described thus: Ratio of drug concentration in brain to blood in NMRI mouse at 10 mg/kg, ip measured at 0.5 hrs by LC-MS/MS analysis. Type of series: ADME, organism-based. The following applies: brain and blood, read-out: BBR.
Series [5] is described as follows: Cmax in NMRI mouse at 10 mg/kg, ip measured up to 24 hrs by LC-MS/MS analysis. The class given is ADME, organism-based. To be noted: in vivo. The arrangement: dose 10 mg/kg, route intraperitoneal.
Another series in a line: in vivo. The following applies: NMRI, mouse, ip, 10 mg/kg.
Series [6] is described as follows: Intrinsic clearance in human liver microsomes assessed per mg protein by LC-MS/MS analysis. The class given is ADME, Microsome. A general note: Microsomes from liver hold many membrane-bound enzymes, among them those of drug oxidation.
Series [7] is described as follows: Half life in NMRI mouse at 10 mg/kg, ip measured up to 24 hrs by LC-MS/MS analysis. To be noted: in vivo. The class given is ADME, organism-based.

As a reminder, the logD is the decadic logarithm of the distribution of all forms, ionised or not, between an organic phase and buffer at a given pH. In series [1], `Nc1cccc(-c2cc3c4c(n[nH]c4c2)Nc2ccccc2O3)n1` registered a log distribution coefficient (logD) of 3.7. Besides, the hepatocyte CLint in series [2] was 220 µL/min/10^6 cells.

In general, Cmax refers to the peak of the concentration-time curve. In general, Tmax refers to the time from dosing to the highest level. Molecule `CCOc1cc(-c2ccnc(N)n2)cc2[nH]nc(N)c12` displayed a logD in series [1] of 1.7. Also, the Kp at 4 h in series [3] came to 0.214. The Kp at 0.5 h in series [4] was found to be 0.155. Further, the Cmax in series [5] came to 3603 ng/mL. For the same molecule, the time to peak (Tmax) at 24 h in the series “in vivo” lay within 0.25 to 5 h. The molecule also gave a CLH in series [6] of 25 µL/min. In series [7], the t1/2 was determined as 53.6 min.

For the molecule `CCNc1cc(-c2cc3c4c(n[nH]c4c2)Nc2ccccc2O3)nc(N)n1`, the hepatocyte CLint in series [2] worked out at 26 µL/min/10^6 cells.

`CN1CCN(c2cc(-c3cc4c5c(n[nH]c5c3)Nc3ccccc3O4)nc(N)n2)CC1` gave a logD in series [1] of 3.4. This molecule gave a hepatocyte CLint in series [2] of 16 µL/min/10^6 cells.

Take `CN(C)c1cc(-c2cc3c4c(n[nH]c4c2)Nc2ccccc2O3)nc(N)n1`: the logD in series [1] is on record as over 4.4. The same molecule registered a hepatocyte CLint in series [2] of 44 µL/min/10^6 cells.

In series [1], `Cn1nc2c3c(cc(-c4ccnc(N)n4)cc31)Oc1ccccc1N2` gave a logD of over 4.3. Moreover, the Kp at 4 h in series [3] is 2.12. In series [2], this molecule displayed a hepatocyte CLint of 12 µL/min/10^6 cells. The Kp at 0.5 h in series [4] turned out to be 2.39. This molecule returned a Cmax in series [5] of 615 ng/mL. Moreover, the time to peak (Tmax) at 24 h in “in vivo” lay within 0.25 to 5 h. In addition, the t1/2 in series [7] amounted to 63.6 min.

Take `CN(C)c1nccc(-c2cc3c4c(n[nH]c4c2)Nc2ccccc2O3)n1`: the logD in series [1] was over 3.9. In series [2], this molecule displayed a hepatocyte CLint of 29 µL/min/10^6 cells.

In the case of `Nc1nccc(-c2cc3c4c(n[nH]c4c2)N[C@@H]2CCC[C@H]2O3)n1`, in series [1] (read-out: logD), the pH-dependent lipophilicity (logD) came out at 2.8. Also, in series [2] (read-out: CLH), the hepatocyte CLint is 52 µL/min/1e6 cells.

Take `c1ccc2c(c1)Nc1n[nH]c3cccc(c13)O2`: the logD in series [1] (read-out: logD) is over 4. The same molecule yielded a hepatocyte CLint in series [2] of 47 µL/min/10^6 cells.

The molecule `Nc1ccnc(-c2cc3c4c(n[nH]c4c2)Nc2ccccc2O3)n1` showed a logD in series [1] of 4.1. In series [2], the hepatocyte CLint turned out to be 56 µL/min/10^6 cells.

The molecule `Nc1nc(-c2cc3c4c(n[nH]c4c2)Nc2ccccc2O3)cc(N2CCCCC2)n1` registered a pH-dependent lipophilicity (logD) in series [1] of 4.6. The molecule also displayed a hepatocyte CLint in series [2] of 25 µL/min/10^6 cells.

`CNc1cc(-c2cc3c4c(n[nH]c4c2)Nc2ccccc2O3)nc(N)n1` gave a log distribution coefficient (logD) in series [1] of over 4.2. The hepatocyte CLint in series [2] came to 45 µL/min/10^6 cells.

Take `Nc1cc(-c2cc3c4c(n[nH]c4c2)Nc2ccccc2O3)ncn1`: in series [1], the logD was 3.8. In addition, the hepatocyte CLint in series [2] is 73 µL/min/10^6 cells.

In series [1], `CNc1nccc(-c2cc3c4c(n[nH]c4c2)Nc2ccccc2O3)n1` showed a logD of 3.8. Moreover, the hepatocyte CLint in series [2] worked out at 45 µL/min/10^6 cells.

For `COCc1cc(-c2cc3c4c(n[nH]c4c2)Nc2ccccc2O3)nc(N)n1`, the hepatocyte CLint in series [2] is 41.4 µL/min/10^6 cells.

Turning to `c1ccc2c(c1)Nc1n[nH]c3cc(-c4ccncn4)cc(c13)O2`, in series [1], the logD is reported as 3.5. This molecule came in with a hepatocyte CLint in series [2] of 68 µL/min/10^6 cells.

As to `CC(C)Nc1cc(-c2cc3c4c(n[nH]c4c2)Nc2ccccc2O3)nc(N)n1`, the logD in series [1] was found to be 4.9. In addition, in series [2], the hepatocyte CLint is 32 µL/min/10^6 cells.
